Experimental data taken from ChEMBL document CHEMBL1139439, “Folate-synthesizing enzyme system as target for development of inhibitors and inhibitor combinations against Candida albicans-synthesis and biological activity of new 2,4-diaminopyrimidines and 4'-substituted 4-aminodiphenyl sulfones” (J Med Chem, 2004).
In brackets after ≈: the same amount, converted by molar mass.

Columns and labels:
Dihydrofolate reductase [1] = molecular target: T1, Dihydrofolate reductase (Rattus norvegicus, UniProt Q920D2); experiment: Inhibitory activity against cell free dihydrofolate reductase (DHFR) from rat; conditions: for IC50: read-out: I50
T1 sequence (Q920D2 whole entry): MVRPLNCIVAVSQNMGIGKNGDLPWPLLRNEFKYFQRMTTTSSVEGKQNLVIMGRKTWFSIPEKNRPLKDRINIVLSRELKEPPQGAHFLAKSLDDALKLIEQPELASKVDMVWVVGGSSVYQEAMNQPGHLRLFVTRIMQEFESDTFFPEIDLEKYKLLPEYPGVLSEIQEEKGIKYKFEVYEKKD

Dihydrofolate reductase [2] = molecular target: T2, Dihydrofolate reductase (Candida albicans, UniProt P22906); experiment: Inhibitory activity against cell free dihydrofolate reductase (DHFR) from Candida albicans; conditions: for IC50: read-out: I50
T2 sequence (P22906 whole entry): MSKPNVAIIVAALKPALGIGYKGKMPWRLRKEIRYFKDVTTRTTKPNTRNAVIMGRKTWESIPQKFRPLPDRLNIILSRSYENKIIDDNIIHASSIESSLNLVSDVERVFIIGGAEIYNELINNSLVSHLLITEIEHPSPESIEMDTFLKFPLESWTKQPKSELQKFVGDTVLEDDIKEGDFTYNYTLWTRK

[3] = Inhibitory activity against dihydropteroic acid synthase (SYN) from Escherichia coli; conditions: read-out: I50
[4] = Inhibitory activity against dihydropteroic acid synthase (SYN) from Mycobacterium lufu (DDS resistant); conditions: read-out: I50
[5] = Inhibitory activity against dihydropteroic acid synthase (SYN) from Mycobacterium lufu (DDS sensitive); conditions: read-out: I50
[6] = molecular target: T3, Dihydropteroate synthetase, putative (Plasmodium berghei str. ANKA, UniProt A0A113T0T6); experiment: (§1) Inhibitory activity against dihydropteroic acid synthase (SYN) from Plasmodium berghei; conditions: read-out: I50
T3 sequence (A0A113T0T6 whole entry): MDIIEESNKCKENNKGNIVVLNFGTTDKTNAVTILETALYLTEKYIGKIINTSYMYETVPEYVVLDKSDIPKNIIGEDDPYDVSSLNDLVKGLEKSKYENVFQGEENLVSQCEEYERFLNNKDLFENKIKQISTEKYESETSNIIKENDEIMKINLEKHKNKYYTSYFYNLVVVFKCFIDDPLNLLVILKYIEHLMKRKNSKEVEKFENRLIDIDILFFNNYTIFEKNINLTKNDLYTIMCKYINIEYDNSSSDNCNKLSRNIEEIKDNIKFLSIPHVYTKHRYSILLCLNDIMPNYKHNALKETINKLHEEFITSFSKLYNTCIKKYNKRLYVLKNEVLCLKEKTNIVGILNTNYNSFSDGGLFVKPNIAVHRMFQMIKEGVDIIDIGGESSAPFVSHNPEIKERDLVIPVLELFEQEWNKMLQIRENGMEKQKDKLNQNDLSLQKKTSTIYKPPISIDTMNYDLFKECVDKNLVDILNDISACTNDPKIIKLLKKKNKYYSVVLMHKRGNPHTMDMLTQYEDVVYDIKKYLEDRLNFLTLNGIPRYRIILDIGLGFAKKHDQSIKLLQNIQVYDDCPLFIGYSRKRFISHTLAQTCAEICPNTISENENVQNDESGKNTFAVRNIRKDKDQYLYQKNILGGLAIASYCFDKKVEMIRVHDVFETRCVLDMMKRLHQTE

[7] = Inhibitory activity against dihydropteroic acid synthase (SYN) from candida albicans; conditions: read-out: I50
Method in brief: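 Partially purified SYN extract was prepared from C. albicans ATCC 11651 and incubated with sulfones at pH 8.4. Periodic samples were quenched with trichloroacetic acid, and folate formed was quantified by bioassay with folate-requiring Streptococcus faecium. I50 is the concentration giving a 50% decrease in dihydropteroic acid production versus the uninhibited control.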

Candida albicans [8] = experiment: Inhibitory effect on Candida albicans YEM15 CDR1CDR2up Strain; type: functional
Method in brief: (§2)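 MICs were determined by serial dilution in RPMI medium. MIC is the lowest concentration giving culture turbidity ≤20% of the control culture.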

Candida albicans [9] = experiment: Inhibitory effect on Candida albicans wild type YEM30 Strain; type: functional; method in brief: as §2
Candida albicans [10] = experiment: Inhibitory effect on Candida albicans YEM13 BENup Strain; type: functional; method in brief: as §2
Candida albicans [11] = experiment: Inhibitory effect on Candida albicans YEM12 Strain; type: functional; method in brief: as §2
Nakaseomyces glabratus [12] = experiment: Inhibitory effect on Candida glabrata YEM88 CgCDR1 CgCDR2up Strain; type: functional
Method in brief: (§3)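 For C. glabrata strains, MICs were determined by serial dilution in RPMI medium and read after 48 h. MIC is the lowest concentration giving turbidity ≤20% of the control culture.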

Candida albicans [13] = experiment: Inhibitory effect on Candida albicans wild type YEM14 Strain; type: functional; method in brief: as §2
Nakaseomyces glabratus [14] = experiment: Inhibitory effect on Candida glabrata YEM75 WT Strain; type: functional; method in brief: as §3
Candida albicans [15] = experiment: Inhibitory effect on Candida albicans YEM27 quad deletion Strain; type: functional; method in brief: as §2
Nakaseomyces glabratus [16] = experiment: Inhibitory effect on Candida glabrata YEM216 pCDR1pCDR2pBEN YEM75 WT Strain; type: functional; method in brief: as §3
[17] = molecular target: T4, Dihydropteroate synthetase, putative (Plasmodium berghei str. ANKA) (UniProt A0A113T0T6); experiment: as §1
T4 sequence (whole entry): T3 sequence (A0A113T0T6 whole entry)

Row | SMILES | IC50 (Dihydrofolate reductase [1]) | IC50 (Dihydrofolate reductase [2]) | IC50 [4] | IC50 [5] | other results
1 | Nc1ncc(Cc2ccc(OCCCCN3C(=O)c4ccccc4C3=O)cc2)c(N)n1 | 3.64 µM | 0.047 µM |  |  | 
2 | Nc1ncc(CSc2ccc3ccccc3c2)c(N)n1 |  | 30.9 µM |  |  | I50 (Dihydrofolate reductase [1]): 110.6 uM l-1
3 | Nc1ncc(OCc2ccc(Br)c3ccccc23)c(N)n1 | 2.82 µM | 0.49 µM |  |  | 
4 | Cc1nc(N)nc(N)c1OCc1ccc(Cl)c(Cl)c1 | 4.58 µM | 1.34 µM |  |  | 
5 | Cc1nc(N)nc(N)c1Cc1ccccc1 | 3.36 µM | 1.85 µM |  |  | 
6 | Nc1ccc(S(=O)(=O)c2ccc(N)cc2)cc1 [DAPSONE] |  |  | 1.18 µM | 1.2 µM | IC50 [3]: 34.4 µM; IC50 [6]: 12.4 µM; IC50 [7]: 1.78 µM
7 | Nc1ncc(OCc2ccccc2)c(N)n1 | 10.1 µM | 1.24 µM |  |  | 
8 | Nc1ncc(OCc2cccc3ccccc23)c(N)n1 | 2.63 µM | 0.43 µM |  |  | MIC (Candida albicans [8]): > 64 mg/L; MIC (Candida albicans [9]): > 64 mg/L; MIC (Candida albicans [10]): > 64 mg/L; MIC (Candida albicans [11]): 32 mg/L (≈ 120 µM); MIC (Nakaseomyces glabratus [12]): 64 mg/L (≈ 240 µM); MIC (Candida albicans [13]): > 64 mg/L; MIC (Nakaseomyces glabratus [14]): 16 mg/L (≈ 60.1 µM); MIC (Candida albicans [15]): 32 mg/L (≈ 120 µM); MIC (Nakaseomyces glabratus [16]): 16 mg/L (≈ 60.1 µM)
9 | COc1ccc(S(=O)(=O)c2ccc(N)cc2)cc1 |  |  | 9.33 µM | 7.55 µM | IC50 [3]: 128 µM; IC50 [7]: 9.05 µM
10 | Nc1ncc(Cc2ccc3ccccc3c2)c(N)n1 | 61.2 µM | 4.77 µM |  |  | 
11 | Nc1ncc(OCc2ccc(Cl)c(Cl)c2)c(N)n1 | 56.7 µM | 3.72 µM |  |  | 
12 | CNc1ccc(S(=O)(=O)c2ccc(N)cc2)cc1 |  |  | 2 µM | 1.29 µM | IC50 [3]: 46.2 µM; IC50 [6]: 26.7 µM; IC50 [7]: 2.81 µM
13 | CN(C)c1ccc(S(=O)(=O)c2ccc(N)cc2)cc1 |  |  | 2.04 µM | 1.76 µM | IC50 [6]: 21.5 µM; IC50 [7]: 3.83 µM
14 | CC(C)(C)c1ccc(COc2cnc(N)nc2N)cc1 |  | 23.8 µM |  |  | I50 (Dihydrofolate reductase [1]): 106 uM l-1
15 | CC(=O)Nc1ccc(S(=O)(=O)c2ccc(N)cc2)cc1 [MONO-N-ACETYL DAPSONE] |  |  | 4.05 µM | 7.01 µM | IC50 [3]: 75.7 µM; IC50 [6]: 33.3 µM
16 | COc1ccc(CNc2cnc(N)nc2N)cc1OC |  |  |  |  | I50 (Dihydrofolate reductase [1]): 197.3 uM l-1; I50 (Dihydrofolate reductase [2]): 125.8 uM l-1
17 | Nc1ncc(NCc2ccc(Cl)c(Cl)c2)c(N)n1 |  | 84.8 µM |  |  | I50 (Dihydrofolate reductase [1]): > 350 uM l-1
18 | Nc1ncc(CNc2ccccc2)c(N)n1 |  | 59.4 µM |  |  | I50 (Dihydrofolate reductase [1]): 133.1 uM l-1
19 | Cc1ccc(S(=O)(=O)c2ccc(N)cc2)cc1 |  |  | 5.92 µM | 8.08 µM | IC50 [3]: 89.9 µM; IC50 [6]: 48 µM; IC50 [7]: 10.1 µM
20 | Nc1ccc(S(=O)(=O)c2ccc(C(=O)O)cc2)cc1 |  |  | 3.17 µM | 3.6 µM | IC50 [3]: 74.2 µM; IC50 [7]: 2.78 µM
21 | Nc1ncc(/C=C/c2ccccc2)c(N)n1 |  | 5.72 µM |  |  | I50 (Dihydrofolate reductase [1]): 130.6 uM l-1
22 | COc1ccc(Cc2cnc(N)nc2N)cc1OCCCCN1C(=O)c2ccccc2C1=O | 1.76 µM | 0.061 µM |  |  | MIC (Candida albicans [8]): > 64 mg/L; MIC (Candida albicans [9]): > 64 mg/L; MIC (Candida albicans [10]): > 64 mg/L; MIC (Candida albicans [11]): > 64 mg/L; MIC (Nakaseomyces glabratus [12]): > 64 mg/L; MIC (Candida albicans [13]): > 64 mg/L; MIC (Nakaseomyces glabratus [14]): > 64 mg/L; MIC (Candida albicans [15]): > 64 mg/L; MIC (Nakaseomyces glabratus [16]): > 64 mg/L
23 | NNC(=O)c1ccc(S(=O)(=O)c2ccc(N)cc2)cc1 |  |  | 9.6 µM | 12.7 µM | IC50 [3]: 155 µM; I50 [17]: 76.5 µM
24 | COc1cc(COc2cnc(N)nc2N)ccc1OCCCNS(=O)(=O)c1ccc(C)cc1 | 4.53 µM | 0.538 µM |  |  | 
25 | Nc1ncc(OCc2c(Cl)cccc2Cl)c(N)n1 | 2.57 µM | 3.1 µM |  |  | 
26 | Nc1ccc(S(=O)(=O)c2ccc(O)cc2)cc1 |  |  | 1.61 µM | 1.5 µM | IC50 [3]: 34.9 µM; I50 [17]: 32.2 µM; IC50 [7]: 2.4 µM
27 | Nc1ncc(OCc2ccc(OCc3ccccc3)cc2)c(N)n1 | 39.4 µM | 2.81 µM |  |  | 
28 | COc1ccc(CNc2cnc(N)nc2N)cc1 |  | 52.3 µM |  |  | I50 (Dihydrofolate reductase [1]): 146.2 uM l-1
